Test system: Mycobacterium tuberculosis
Assay: Antitubercular activity against […] after 7 days by alamar blue assay
Format: functional
Conditions: 168 h
Summary of the method: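 M. bovis BCG stock, thawed with sonication/ice cycles, diluted to 8 × 10⁴ bacteria per mL in Tween albumin broth (Dubos/OADC). Compounds prepared in PBS (up to 5% DMSO) at double strength, filter-sterilised, serially diluted; tested in triplicate from […] start.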

SMILES	MIC
OC[C@H]1NC[C@H](O)[C@H]1O	> 3500 µM
OC[C@@H]1NC[C@@H](O)[C@@H]1O	> 3500 µM
NC1CCCCCCCCCCC1	680 µM
O=C1OC[C@H]2[C@@H](O)[C@@H](O)CN12	> 3500 µM
OC[C@@H](O)[C@H](O)[C@H](O)CNC1CCCCCCCCCCC1	160 µM
C=C[C@@H](O)[C@H](O)CNCc1ccccc1	> 500 µg/mL
OC[C@@H]1NC[C@H](O)[C@@H]1O	> 3500 µM
C[C@H](O)[C@@H](O)[C@@H](O)[C@H](O)CNC1CCCCCCC1	> 500 µg/mL
C=C[C@@H](O)[C@@H](O)CNCCCCCCCC	940 µM
C=C[C@@H](O)[C@@H](O)CNCc1ccccc1	> 500 µg/mL
C=C[C@H](O)[C@@H](O)CNCc1ccccc1	> 500 µg/mL
C=C[C@@H](O)[C@@H](O)CN	> 3500 µM
C=C[C@@H](O)[C@H](O)CNC(c1ccccc1)c1ccccc1	1600 µM
C=C[C@@H](O)[C@@H](O)CNC(c1ccccc1)c1ccccc1	1600 µM
C[C@H](O)[C@@H](O)[C@@H](O)[C@H](O)CNC1CCCCCCCCCCC1	680 µM
O=C1OC[C@H]2[C@@H](O)CCN12	> 3500 µM
O=C1OC[C@H]2[C@@H](O)[C@H](O)CN12	> 3500 µM
C=C[C@@H](O)[C@H](O)CN(C)CCCCCCCCCCCCCCCC	22 µM
C=C[C@@H](O)[C@H](O)CNCCCCCCCC	680 µM
OC[C@@H]1NCC[C@@H]1O	> 3500 µM
C=C[C@H](O)[C@@H](O)CNCCCCCCCC	940 µM

SMILES	MIC
C=C[C@H](O)[C@@H](O)CNC(c1ccccc1)c1ccccc1	440 µM
C=C[C@H](OC)[C@H](CNC(c1ccccc1)c1ccccc1)OC	800 µM
C=C[C@@H](O)[C@H](O)CNCCCCCCCCCCCCCCCC	21 µM
C=C[C@@H](O)[C@H](O)CNC[C@@H](O)[C@H](O)C=C	2000 µM
C[C@H](O)[C@H](O)[C@@H](O)[C@@H](O)CNC1CCCCCCC1	> 500 µg/mL
C=C[C@@H](O)[C@H](O)CN(CCCC)CCCC	> 500 µg/mL
OC[C@@H](O)[C@H](O)[C@H](O)CNC1CCCCC1	> 500 µg/mL
C=C[C@@H](O)[C@H](O)CNC12CC3CC(CC(C3)C1)C2	> 500 µg/mL
C=C[C@@H](O)CCN	> 3500 µM
C[C@H](O)[C@@H](O)[C@@H](O)[C@H](O)CNC1CCCCC1	> 500 µg/mL
O=C1OC[C@@H]2[C@H](O)[C@@H](O)CN12	> 3500 µM
OC[C@@H](O)[C@H](O)[C@H](O)CNC12CC3CC(CC(C3)C1)C2	> 500 µg/mL
C=C[C@@H](O)[C@H](O)CNC1CCCCCCCCCCC1	200 µM
OC[C@@H](O)[C@H](O)[C@H](O)CNC1CCCCCCC1	> 500 µg/mL
C=C[C@H](O)[C@@H](O)CN	> 3500 µM
C=C[C@@H](O)[C@H](O)CN	> 3500 µM
C=C[C@@H](O)[C@H](O)CNCCCCCCCCCCCCCC	45 µM
NC(c1ccccc1)c1ccccc1 [AMINODIPHENYLMETHANE]	1360 µM
CC[C@@H](CO)NCCN[C@@H](CC)CO [ETHAMBUTOL]	39 µM
CCCCCCCCCCCCCCCCN [HEXADECYLAMINE]	130 µM
CCCCCCCCCCCCCCN [TETRADECYLAMINE]	140 µM

From ChEMBL document CHEMBL3751768, “Synthesis and anti-tuberculosis activity of glycitylamines” (2016)
